The target in one experiment is Mu-type opioid receptor (Homo sapiens, UniProt P35372). As to the kind of experiment: Displacement of [3H]DAMGO from cloned human mu opioid receptor. In general terms: In a radioligand displacement assay an active substance lowers the binding of a labelled ligand.
Experiment [1] concerns the target Kappa-type opioid receptor (Homo sapiens, UniProt P41145). As to the kind of experiment: Displacement of [3H]U-69593 from cloned human kappa opioid receptor.
The target in experiment [2] is Delta-type opioid receptor (Homo sapiens, UniProt P41143). In words: Displacement of [3H]DPDPE from cloned human delta opioid receptor.
Chain of Delta-type opioid receptor (P41143 whole entry): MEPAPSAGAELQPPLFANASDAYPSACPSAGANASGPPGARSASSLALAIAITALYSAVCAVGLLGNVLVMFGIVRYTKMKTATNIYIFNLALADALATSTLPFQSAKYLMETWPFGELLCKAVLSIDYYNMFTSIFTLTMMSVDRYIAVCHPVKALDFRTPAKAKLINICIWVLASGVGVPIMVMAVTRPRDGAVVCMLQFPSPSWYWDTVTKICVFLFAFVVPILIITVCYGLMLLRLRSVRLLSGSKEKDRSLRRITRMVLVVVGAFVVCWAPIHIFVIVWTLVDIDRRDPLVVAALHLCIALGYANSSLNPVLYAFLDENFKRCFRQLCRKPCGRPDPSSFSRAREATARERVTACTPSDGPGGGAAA
Experiment [3] deals with Opioid receptors; mu & delta (Homo sapiens) (UniProt P41143+P35372). In words: Selectivity for delta opioid receptor over mu opioid receptor. The experiment is classed as protein assay.
Chain of Opioid receptors; mu & delta (Homo sapiens) (P35372 whole entry, looked up): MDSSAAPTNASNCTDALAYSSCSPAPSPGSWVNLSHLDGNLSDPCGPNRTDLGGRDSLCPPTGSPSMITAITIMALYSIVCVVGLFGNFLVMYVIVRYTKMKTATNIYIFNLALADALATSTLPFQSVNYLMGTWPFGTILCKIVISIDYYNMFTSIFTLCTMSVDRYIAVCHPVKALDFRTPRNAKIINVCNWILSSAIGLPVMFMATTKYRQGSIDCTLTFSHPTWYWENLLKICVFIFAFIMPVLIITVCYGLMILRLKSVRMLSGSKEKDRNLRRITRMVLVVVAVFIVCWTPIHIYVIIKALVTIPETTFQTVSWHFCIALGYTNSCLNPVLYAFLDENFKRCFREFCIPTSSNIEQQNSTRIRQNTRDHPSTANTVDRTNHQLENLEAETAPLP
Chain of Opioid receptors; mu & delta (Homo sapiens) (P41143 whole entry, looked up): as the sequence (P41143 whole entry) above
The species named for experiment [4] is Mus musculus. In words: Anxiolytic activity in mouse assessed as lowest active dose by neonatal ultrasonic vocalization test. The experiment is classed as functional. In short, it runs like this:
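Neonatal mice; read-out is the number and duration of ultrasonic calls. The value is the lowest dose tested that gave a statistically significant reduction in calls.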

Experiment [5] is filed under the species Mus musculus. As to the kind of experiment: Decrease in duration of immobility in mouse assessed as lowest active dose by tail suspension test.
Experiment [6] concerns the target Opioid receptors; delta & kappa (Homo sapiens) (UniProt P41145+P41143). In words: Selectivity for delta opioid receptor over kappa opioid receptor. The experiment is classed as protein assay.

Chain of Opioid receptors; delta & kappa (Homo sapiens) (P41143 whole entry, looked up): as the sequence (P41143 whole entry) above
Chain of Opioid receptors; delta & kappa (Homo sapiens) (P41145 whole entry, looked up): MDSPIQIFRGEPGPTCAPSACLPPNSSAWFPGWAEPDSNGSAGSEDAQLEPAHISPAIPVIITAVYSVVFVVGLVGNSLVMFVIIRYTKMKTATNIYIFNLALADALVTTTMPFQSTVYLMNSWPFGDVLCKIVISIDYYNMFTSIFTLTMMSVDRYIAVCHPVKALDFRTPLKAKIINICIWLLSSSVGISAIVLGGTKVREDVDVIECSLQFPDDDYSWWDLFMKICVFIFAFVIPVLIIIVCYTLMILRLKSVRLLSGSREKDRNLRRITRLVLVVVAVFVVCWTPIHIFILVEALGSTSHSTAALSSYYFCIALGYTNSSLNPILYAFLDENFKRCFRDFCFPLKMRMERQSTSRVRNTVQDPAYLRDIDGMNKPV
Chain of Mu-type opioid receptor (P35372 whole entry): as the sequence (P35372 whole entry, looked up) above
Chain of Kappa-type opioid receptor (P41145 whole entry): as the sequence (P41145 whole entry, looked up) above

`CCCCOC(=O)N1CCC(c2ccccc2)(c2nccn2Cc2ccccc2)CC1`: the Ki on Mu-type opioid receptor was greater than 0.465 µM; in experiment [1], 0.188 µM.

In turn, `COC(=O)N1CCC(c2ccccc2)(c2nccn2Cc2ccccc2)CC1` came in with a Ki on Mu-type opioid receptor greater than 4.65 µM.

For the compound `CC(=O)N1CCC(c2ccccc2)(c2nccn2Cc2ccccc2)CC1`, the results for the inhibition constant (Ki) (on Mu-type opioid receptor; in experiment [1]) were greater than 0.465 µM and 1.01 µM, respectively.

Consider `CCOC(=O)N1CCC(c2ccccc2)(c2nccn2C/C=C/c2ccccc2)CC1`, for which the results for the inhibitory constant (Ki) (in experiment [2]; on Mu-type opioid receptor) were 0.28 µM and greater than 0.465 µM, respectively. Moreover, the Ratio Ki in experiment [3] was greater than 1.6.

Take `CCOC(=O)N1CCC(c2ccccc2)(c2nccn2Cc2ccc(F)cc2)CC1`: the inhibition constant (Ki) was 0.051 µM in experiment [2] and greater than 0.465 µM at Mu-type opioid receptor. The Ratio Ki in experiment [3] is greater than 6.5.

Regarding `Cc1cc(C)cc(C(=O)N2CCC(c3ccccc3)(c3nccn3Cc3ccccc3)CC2)c1`, the Ki was greater than 0.465 µM at Mu-type opioid receptor and 0.284 µM in experiment [1].

For the compound `COCC(=O)N1CCC(c2ccccc2)(c2nccn2C(C)c2ccccc2)CC1` (stereo not drawn), the Ki (at Mu-type opioid receptor; in experiment [1]) was greater than 4.65 µM in each case.

Regarding `CCOC(=O)N1CCC(c2ccccc2)(c2nccn2Cc2ccccc2)CC1`, the figures for the Activity in the experiment listed under Mus musculus [4] and in the experiment listed under Mus musculus [5] were 10 mg/kg and 30 mg/kg, respectively.

For `O=C(c1ccccc1)N1CCC(c2ccccc2)(c2nccn2Cc2ccccc2)CC1`, the inhibition constant (Ki) at Mu-type opioid receptor is greater than 4.65 µM; in experiment [1] it was 0.124 µM. Besides, the Activity in the experiment listed under Mus musculus [4] was less than 1 mg/kg; in the experiment filed under Mus musculus [5], 10 mg/kg.

Take `CCOC(=O)N1CCC(c2ccccc2)(c2nccn2Cc2ccc(OC)cc2)CC1`: the Ki is greater than 4.65 µM on Mu-type opioid receptor and 0.201 µM in experiment [1].

Turning to `CCOC(=O)N1CCC(c2ccccc2)(c2nccn2Cc2cccc(F)c2)CC1`, the Ki on Mu-type opioid receptor is greater than 0.465 µM; in experiment [1] it was greater than 4.65 µM.

With `COC(=O)c1ccc(Cn2ccnc2C2(c3ccccc3)CCN(C(=O)c3ccccc3)CC2)cc1`, the Ki at Mu-type opioid receptor was greater than 4.65 µM; in experiment [1] it was 0.088 µM.

On Mu-type opioid receptor, `O=C(Cc1ccccc1)N1CCC(c2ccccc2)(c2nccn2Cc2ccccc2)CC1` had a Ki greater than 0.465 µM.

With `COCC(=O)N1CCC(c2ccccc2)(c2nccn2Cc2ccccc2)CC1`, the Ki at Mu-type opioid receptor is greater than 0.465 µM; in experiment [1], 0.622 µM.

Regarding `O=C(OC1CCCCC1)N1CCC(c2ccccc2)(c2nccn2Cc2ccccc2)CC1`, the Ki in experiment [2] is 0.0074 µM; on Mu-type opioid receptor, greater than 0.465 µM; in experiment [1], 0.121 µM. For the same compound, the Ratio Ki is greater than 63 in experiment [3] and 16 in experiment [6].

In the case of `COCC(=O)N1CCC(c2ccccc2)(c2nccn2Cc2ccc(C(=O)OC)cc2)CC1`, the Ki at Mu-type opioid receptor is greater than 4.65 µM; in experiment [1], 0.065 µM.

On to `CCCOC(=O)N1CCC(c2ccccc2)(c2nccn2Cc2ccccc2)CC1`, for which the Ki on Mu-type opioid receptor is greater than 0.465 µM; in experiment [1], greater than 4.65 µM.

As to `CC(C)OC(=O)N1CCC(c2ccccc2)(c2nccn2Cc2ccccc2)CC1`, the values for the Ki (on Mu-type opioid receptor; in experiment [1]) were greater than 0.465 µM and 0.201 µM, respectively.

Take `O=C(c1cc(C(F)(F)F)cc(C(F)(F)F)c1)N1CCC(c2ccccc2)(c2nccn2Cc2ccccc2)CC1`: the results for the inhibition constant (Ki) (in experiment [2]; at Mu-type opioid receptor) were 0.029 µM and greater than 0.465 µM, respectively. Moreover, the Ratio Ki in experiment [3] was greater than 16.

`CC(c1ccccc1)n1ccnc1C1(c2ccccc2)CCN(C(=O)c2ccccc2)CC1` (stereo not drawn): the values for the Ki (at Mu-type opioid receptor; in experiment [1]) were greater than 4.65 µM and 0.334 µM, respectively.

Regarding `CCC(=O)N1CCC(c2ccccc2)(c2nccn2Cc2ccccc2)CC1`, at Mu-type opioid receptor, the Ki was greater than 0.465 µM.

Turning to `CC(C)C(=O)N1CCC(c2ccccc2)(c2nccn2Cc2ccccc2)CC1`, the Ki in experiment [2] is 0.048 µM; at Mu-type opioid receptor, greater than 0.465 µM; in experiment [1], 0.621 µM. For the same compound, the values for the Ratio Ki in experiment [3] and in experiment [6] were greater than 10 and 13, respectively.

Take `COC(=O)c1cccc(Cn2ccnc2C2(c3ccccc3)CCN(C(=O)c3ccccc3)CC2)c1`: the Ki was 0.085 µM in experiment [2] and greater than 0.465 µM at Mu-type opioid receptor. The Ratio Ki in experiment [3] is greater than 5.5.

As to `O=C(C1CC1)N1CCC(c2ccccc2)(c2nccn2Cc2ccccc2)CC1`, the Ki in experiment [2] was 0.023 µM; on Mu-type opioid receptor it was greater than 0.465 µM. Moreover, in experiment [3], the Ratio Ki is greater than 20.

As to `CCOC(=O)N1CCC(c2ccccc2)(c2nccn2CC2CCCCC2)CC1`, the Ki in experiment [2] is 0.147 µM; at Mu-type opioid receptor, greater than 0.465 µM. Also, the Ratio Ki in experiment [3] was greater than 3.2.

For `CCOC(=O)N1CCC(c2ccccc2)(c2nccn2Cc2ccc(O)cc2)CC1`, the Ki at Mu-type opioid receptor was greater than 0.465 µM; in experiment [1], 0.108 µM.

For the compound `Cc1cc(C)c(C(=O)N2CCC(c3ccccc3)(c3nccn3Cc3ccccc3)CC2)c(C)c1`, the Ki in experiment [2] was 0.125 µM; on Mu-type opioid receptor, greater than 4.65 µM. In experiment [3], the Ratio Ki is greater than 37.

`CC(C)(C)C(=O)N1CCC(c2ccccc2)(c2nccn2Cc2ccccc2)CC1` gave a Ki at Mu-type opioid receptor greater than 4.65 µM.

In the case of `CCOC(=O)N1CCC(c2ccccc2)(c2nccn2Cc2ccc3ccccc3c2)CC1`, the Ki in experiment [2] is 0.642 µM; on Mu-type opioid receptor, greater than 0.465 µM; in experiment [1], 3.12 µM. The Ratio Ki in experiment [3] is greater than 0.7; in experiment [6], 4.8.

Take `CC(C)(C)OC(=O)N1CCC(c2ccccc2)(c2nccn2Cc2ccccc2)CC1`: the Ki is greater than 0.465 µM on Mu-type opioid receptor and 0.084 µM in experiment [1].

As to `CCOC(=O)N1CCC(c2ccccc2)(c2nccn2Cc2ccc(C(=O)OC)cc2)CC1`, the Ki on Mu-type opioid receptor is greater than 0.465 µM; in experiment [1] it was 0.025 µM.

On to `CCN(CC)C(=O)c1ccc(Cn2ccnc2C2(c3ccccc3)CCN(C(=O)c3ccccc3)CC2)cc1`, for which the Ki is 0.158 µM in experiment [2] and greater than 4.65 µM on Mu-type opioid receptor. Moreover, the Ratio Ki in experiment [3] is greater than 29.

Consider `O=C(OCc1ccccc1)N1CCC(c2ccccc2)(c2nccn2Cc2ccccc2)CC1`, for which the values for the Ki (on Mu-type opioid receptor; in experiment [1]) were greater than 0.465 µM and 0.121 µM, respectively.

Consider `CCOC(=O)N1CCC(c2ccccc2)(c2nccn2Cc2ccccn2)CC1`, for which the inhibition constant (Ki) in experiment [2] is 0.173 µM; at Mu-type opioid receptor it was greater than 0.465 µM. Besides, the Ratio Ki in experiment [3] is greater than 2.7.

As to `CCOC(=O)N1CCC(c2ccccc2)(c2nccn2Cc2cccc(OC)c2)CC1`, the figures for the Ki (on Mu-type opioid receptor; in experiment [1]) were greater than 4.65 µM and 0.366 µM, respectively.

In the case of `CCOC(=O)N1CCC(c2ccccc2)(c2nccn2C(C)c2ccccc2)CC1` (stereo not drawn), the Ki at Mu-type opioid receptor was greater than 0.465 µM; in experiment [1] it was 0.062 µM.

What is called Ki is a dissociation constant, usually derived from enzyme kinetics or from competition with a known ligand. A higher Ki goes with weaker binding.

Values taken from ChEMBL document CHEMBL1149528, “4-Phenyl-4-[1H-imidazol-2-yl]-piperidine derivatives as non-peptidic selective delta-opioid agonists with potential anxiolytic/antidepressant properties. Part 2” (Bioorg Med Chem Lett, 2007).
